Results taken from ChEMBL document CHEMBL1125894, “Dual-action cephalosporins: cephalosporin 3'-quaternary ammonium quinolones” (1991).
≈ marks a conversion by molar mass, not a printed value.

Legend:
[1] = test system: Citrobacter freundii; assay: In vitro antibacterial activity against Citrobacter freundii BS 16; type: functional
Procedure, shortened: (§1)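 Serial 2-fold dilutions in the NCCLS broth microdilution method for aerobic nonfastidious organisms, with an 18-h incubation. The value is reported as the minimum inhibitory concentration (MIC).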

[2] = test system: Enterobacter cloacae; assay: In vitro antibacterial activity against Enterobacter cloacae 5699; type: functional; procedure, shortened: as §1
[3] = test system: Escherichia coli; assay: In vitro antibacterial activity against Escherichia coli 257; type: functional; procedure, shortened: as §1
[4] = test system: Enterobacter cloacae; assay: In vivo activity in murine against Enterobacter cloacae 5699 infection after sc administration.; type: functional
Procedure, shortened: (§2)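 Mouse protection test in CD1 Swiss albino mice (18–20 g). Mice were infected intraperitoneally with 0.5 mL of a diluted bacterial suspension, then treated within 5 min with one 1.0 mL subcutaneous dose at the dorsal base of the neck. Doses ranged from 0.05 to 250 mg/kg, with six mice per group. ED50 was calculated by the Reed–Muench method.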

[5] = test system: Escherichia coli; assay: Antibacterial activity against Escherichia coli DC-O; type: functional; procedure, shortened: as §1
[6] = test system: Klebsiella pneumoniae; assay: In vitro antibacterial activity against Klebsiella pneumoniae A; type: functional; procedure, shortened: as §1
[7] = test system: Klebsiella pneumoniae; assay: In vivo activity in murine against Klebsiella pneumoniae A infection after sc administration.; type: functional; procedure, shortened: as §2
[8] = test system: Escherichia coli; assay: Concentration required for 90% inhibition against 60 kDa penicillin-binding protein 3 binding using [14C]-Pen G as the radioligand.
Procedure, shortened: (§3)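 Solubilized membranes from sonicated E. coli DC-0 were used. PBP binding was measured as inhibition of [14C]penicillin G binding to each PBP.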

[9] = biological target: T1, Penicillin-binding protein 1B (Escherichia coli K-12) (UniProt P02919); assay: Concentration required for 90% inhibition against 90 kDa penicillin-binding protein 1b binding using [14C]-Pen G as the radioligand.; procedure, shortened: as §3
T1 sequence (whole entry): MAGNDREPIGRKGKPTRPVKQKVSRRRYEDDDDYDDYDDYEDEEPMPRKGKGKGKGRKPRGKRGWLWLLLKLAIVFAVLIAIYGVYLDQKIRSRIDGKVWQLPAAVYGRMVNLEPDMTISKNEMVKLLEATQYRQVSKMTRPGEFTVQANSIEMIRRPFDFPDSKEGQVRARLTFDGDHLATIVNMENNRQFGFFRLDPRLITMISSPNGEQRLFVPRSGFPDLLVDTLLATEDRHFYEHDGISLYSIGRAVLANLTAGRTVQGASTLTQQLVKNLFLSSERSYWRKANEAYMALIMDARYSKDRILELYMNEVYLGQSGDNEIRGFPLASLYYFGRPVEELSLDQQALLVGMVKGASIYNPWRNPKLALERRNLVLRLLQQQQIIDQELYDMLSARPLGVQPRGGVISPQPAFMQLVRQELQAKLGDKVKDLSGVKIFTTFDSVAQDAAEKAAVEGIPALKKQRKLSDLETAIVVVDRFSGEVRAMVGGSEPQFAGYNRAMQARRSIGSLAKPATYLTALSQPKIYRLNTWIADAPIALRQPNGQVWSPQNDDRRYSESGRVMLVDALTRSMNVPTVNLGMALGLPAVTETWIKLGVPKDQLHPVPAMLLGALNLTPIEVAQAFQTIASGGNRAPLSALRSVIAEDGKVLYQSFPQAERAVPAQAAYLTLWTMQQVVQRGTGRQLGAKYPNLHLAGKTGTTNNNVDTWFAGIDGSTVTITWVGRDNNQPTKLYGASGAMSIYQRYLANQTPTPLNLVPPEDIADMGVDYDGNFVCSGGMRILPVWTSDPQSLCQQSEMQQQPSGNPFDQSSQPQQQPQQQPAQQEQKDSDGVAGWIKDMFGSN

[10] = test system: Pseudomonas aeruginosa; assay: In vivo activity in murine against Pseudomonas aeruginosa 5712 infection after sc administration.; type: functional; conditions: Pseudomonas aeruginosa, sc; read-out: ED50
Procedure, shortened: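 Mouse protection test in CD1 Swiss albino mice (18–20 g) infected intraperitoneally with 0.5 mL of diluted P. aeruginosa suspension. Mice received 1.0 mL subcutaneously at the neck base within 5 min of infection and a second treatment 3 h after infection. Doses ranged from 0.05 to 250 mg/kg, with six mice per group. ED50 was calculated by the Reed–Muench method.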

[11] = test system: Pseudomonas aeruginosa; assay: In vitro antibacterial activity against Pseudomonas aeruginosa 5712; type: functional; procedure, shortened: as §1
[12] = test system: Staphylococcus aureus; assay: In vitro antibacterial activity against Staphylococcus aureus 95(MR); type: functional
Procedure, shortened: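 Staphylococci were tested by the standard agar dilution procedure using serial 2-fold dilutions of agent. The value is reported as the MIC.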

[13] = test system: Serratia marcescens; assay: In vivo activity in murine against Serratia marcescens SM infection after sc administration.; type: functional; procedure, shortened: as §2
[14] = test system: Serratia marcescens; assay: In vitro antibacterial activity against Serratia marcescens SM; type: functional; procedure, shortened: as §1
[15] = test system: Streptococcus pyogenes; assay: In vivo activity in murine against Streptococcus pyogenes 4 infection after sc administration.; type: functional; procedure, shortened: as §2
[16] = test system: Streptococcus pneumoniae; assay: In vivo activity in murine against Streptococcus pneumoniae 6301 infection after sc administration.; type: functional; procedure, shortened: as §2
[17] = test system: Streptococcus pneumoniae; assay: In vitro antibacterial activity against Streptococcus pneumoniae 6301; type: functional
Procedure, shortened: (§4)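 Broth macrodilution with serial 2-fold dilutions in cation-supplemented Mueller-Hinton broth containing 10% goat serum. The value is reported as the MIC.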

[18] = test system: Staphylococcus aureus; assay: In vivo activity in murine against Staphylococcus aureus 753(MR) infection after sc administration.; type: functional; procedure, shortened: as §2
[19] = test system: Staphylococcus aureus; assay: In vivo activity in murine against Staphylococcus aureus Smith (MS) infection after sc administration.; type: functional; procedure, shortened: as §2
[20] = test system: Streptococcus pyogenes; assay: In vitro antibacterial activity against Streptococcus pyogenes 4; type: functional; procedure, shortened: as §4
[21] = test system: Enterobacter cloacae; assay: In vitro antibacterial activity against Enterobacter cloacae P99; type: functional; procedure, shortened: as §1
[22] = test system: Citrobacter freundii; assay: In vivo activity in murine against Citrobacter freundii BS#16 infection after sc administration.; type: functional
Procedure, shortened: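 CD1 Swiss albino mice (18–20 g) infected intraperitoneally with 0.5 mL diluted bacterial culture suspension. Single subcutaneous treatment within 5 min, 1.0 mL at dorsal base of neck, serial dilutions spanning 0.05–250 mg/kg. Six mice per treatment and control group. ED50 (50% protective dose) derived by Reed and Muench method.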

- MIC [1]: 2 mg/L (≈ 2.39 µM)
- MIC [2]: 0.25 mg/L (≈ 0.299 µM)
- MIC [3]: 0.25 mg/L (≈ 0.299 µM)
- MIC [5]: 0.2 mg/L (≈ 0.239 µM)
- MIC [6]: 0.25 mg/L (≈ 0.299 µM)
- Concentration [8]: 0.1 µg/mL
- Concentration [9]: 30 µg/mL
- MIC [11]: 16 mg/L (≈ 19.1 µM)
- MIC [12]: 8 mg/L (≈ 9.56 µM)
- MIC [14]: 1 mg/L (≈ 1.19 µM)
- MIC [17]: 0.5 mg/L (≈ 0.597 µM)
- MIC [20]: 0.5 mg/L (≈ 0.597 µM)
- MIC [21]: 1 mg/L (≈ 1.19 µM)
SMILES: CC(C)(O/N=C(\C(=O)N[C@@H]1C(=O)N2C(C(=O)[O-])=C(C[N+]3(C)CCN(c4c(F)cc5c(=O)c(C(=O)O)cn(CCF)c5c4F)CC3)CS[C@H]12)c1csc(N)n1)C(=O)O
- ED50 [4]: < 5 mg/kg
- ED50 [7]: 3 mg/kg
- ED50 [10]: > 250 mg/kg
- ED50 [13]: 8 mg/kg
- ED50 [15]: 54 mg/kg
- ED50 [16]: 8 mg/kg
- ED50 [18]: 44 mg/kg
- ED50 [19]: 2.6 mg/kg
- ED50 [22]: 9 mg/kg
